Test results from paper PMC3075368 (Journal of molecular and cellular cardiology, 2011).
Read-outs that look alike come from different tables or passages of the source. Bridge positions count the residues as written; N and C are the ends. Ends that are not written are not given here.

Tests used:
[1] = system: heart function in rats after ischemia/reperfusion injury; conditions: rat, in vivo
[2] = target: T1, alpha-B crystalline (Homo sapiens, UniProt P02511); assay: Surface Plasmon Resonance assay; type: binding; conditions: biotinylated peptide on streptavidin coated chips, Biacore 2000
T1 sequence (P02511 1-175): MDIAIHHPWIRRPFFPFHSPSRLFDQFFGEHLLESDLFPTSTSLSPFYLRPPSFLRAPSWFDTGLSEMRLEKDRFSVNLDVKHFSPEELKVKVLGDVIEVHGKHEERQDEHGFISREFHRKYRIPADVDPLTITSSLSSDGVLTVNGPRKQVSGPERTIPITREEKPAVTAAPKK

[3] = system: heart function in rats after ischemia/reperfusion injury
[4] = system: ischemic left ventricle; assay: Western analysis of post-ischemic cardiac tissue with anti-mCherry antibody; type: in vivo, mouse; conditions: versus negative controls
Method in brief: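 Mice had 15 min ischemia then 5 min reperfusion. Recombinant Sumo-mCherry–test peptide (Ni-NTA plus size-exclusion purified; 10 mg/mL PBS stock) was given 1 mg i.v. Controls were unconjugated Sumo-mCherry, linear or scrambled peptide fusions, and PBS. After 5 min circulation, ischemic LV, non-ischemic LV and RV were snap frozen, RIPA-homogenized, sonicated and centrifuged, then blotted with rabbit anti-RFP. Three blinded sets, 5 mice each.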

[5] = echocardiography, 24 hours after administration, n=4, mean ± SEM
[6] = hemodynamic measurement, 24 hours after administration, n=4, mean ± SEM

CSKTALSMC (disulfide 1-9 (inferred)) [scrambled peptide]
% Fractional shortening [1]: 43.20±3.22%
Anterior wall thickness [1]: 2.08±0.08 mm
Cardiac index [1]: 20.96±4.48 ml/min per 100 g
Cardiac output [1]: 44530 ± 7633 µL/min
Ejection fraction [1]: 27.89±3.01%
End-diastolic dimension [1]: 5.16±0.23 mm
End-diastolic pressure [1]: 3.08±0.22 mmHg
End-diastolic volume [1]: 362.72 ± 14.82 µL
End-systolic dimension [1]: 2.93±0.18 mm
End-systolic pressure [1]: 120.1±3.48 mmHg
End-systolic volume [1]: 260.91 ± 10.99 µL
Heart rate [1]: 430.75±20.59 beats/min
LVM/BW [1]: 2.94±0.32
Left ventricle mass [1]: 646 ± 55.48 g
Posterior wall thickness [1]: 1.83±0.06 mm
Stroke volume [1]: 101.81 ± 13.74 µL

CSTSMLKAC (disulfide 1-9 (inferred))
interaction with alpha-B crystalline [2]: a significant interaction between CSTSMLKAC and alpha-B crystalline was not demonstrated
Body weight ([3]; 24 hours after administration, n=4, mean ± SEM): 260.25 ± 13.14 g
impairment in LV contractile function ([3]; 24 hours after systemic administration, versus scrambled peptide and PBS, n=4 each): did not induce any significant impairment
% Fractional shortening [3, 5]: 54.05±6.72%
Anterior wall thickness [3, 5]: 2.00±0.04 mm
End-diastolic dimension [3, 5]: 5.33±0.36 mm
End-systolic dimension [3, 5]: 2.49±0.51 mm
Posterior wall thickness [3, 5]: 1.73±0.10 mm
Cardiac index [3, 6]: 19.87±2.54 ml/min per 100 g
Cardiac output [3, 6]: 51430 ± 6708 µL/min
Ejection fraction [3, 6]: 28.44±2.09%
End-diastolic pressure [3, 6]: 3.96±0.67 mmHg
End-diastolic volume [3, 6]: 393.56 ± 25.62 µL
End-systolic pressure [3, 6]: 119±3.16 mmHg
End-systolic volume [3, 6]: 280.76 ± 15.91 µL
Stroke volume [3, 6]: 112.82 ± 13.61 µL

Sumo-mCherry-CSTSMLKAC
homing of the protein to post-ischemic cardiac tissue [4]: clear homing
